# Screening results: PubChem BioAssay, several laboratories
# RORA act: RORA (human) activation; P35398; CHO-K1 Gal4-RORA LBD luciferase reporter, luminescence; percent increase over mock-subtracted basal signal; activation, % at 10 µM; 65,000 compounds, 1.5% hits; AID 560;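 active means activation above the mean of all tested compounds plus 3 SD, cut at about 49% in these data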;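 further: 0% = DMSO-treated RORA cells and 100% = added signal equal to DMSO minus mock-transfected cells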
# HEK293 NFkB inh: lowers PMA/ionomycin-induced NF-kB signal in HEK293 cells; HEK-293 NF-kB luciferase reporter, luminescence; inhibition, % at 3 µM; 62,000 compounds, 0.21% hits; AID 465;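 active means inhibition above the mean of all tested compounds plus 3 SD, cut at about 40% in these data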;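 further: 0% = stimulated DMSO wells and 100% = 10 µM reference inhibitor 5653914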
#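 Signal: luciferase luminescence; Material: HEK-293 cells with stable firefly luciferase reporter driven by four HIV NF-kB elements; Probe or stimulus: PMA with ionomycin; Replication: tested once; Times: 1 h compound pretreatment, then 16 h stimulation at 37 °C, 5% CO2; Benchmarks: DMSO and 10 µM reference inhibitor; Evaluation: per-plate % inhibition versus controls.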
# JNK3 inh: blocks human JNK3 kinase activity | P53779 | purified JNK3 kinase activity, HTS | 60,000 compounds, 0.61% hits | inhibition, % at 8 µM; in the data active means inhibition above about 17%;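 further: 0% = DMSO and 100% = reference inhibitor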
# D1 allo mod: D1 dopamine receptor (human) allosteric modulation. 58,000 compounds, 5.9% hits. P21728. HEK293 D1, CRE-luciferase, dopamine EC30 potentiation; actives deviate in either direction. B-score at 10 µM;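 active means luminescence count or its row- and column-corrected plate score outside the 99.7% band of the plate's sample wells, on either side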
# Target sequence (P21728 whole entry, looked up): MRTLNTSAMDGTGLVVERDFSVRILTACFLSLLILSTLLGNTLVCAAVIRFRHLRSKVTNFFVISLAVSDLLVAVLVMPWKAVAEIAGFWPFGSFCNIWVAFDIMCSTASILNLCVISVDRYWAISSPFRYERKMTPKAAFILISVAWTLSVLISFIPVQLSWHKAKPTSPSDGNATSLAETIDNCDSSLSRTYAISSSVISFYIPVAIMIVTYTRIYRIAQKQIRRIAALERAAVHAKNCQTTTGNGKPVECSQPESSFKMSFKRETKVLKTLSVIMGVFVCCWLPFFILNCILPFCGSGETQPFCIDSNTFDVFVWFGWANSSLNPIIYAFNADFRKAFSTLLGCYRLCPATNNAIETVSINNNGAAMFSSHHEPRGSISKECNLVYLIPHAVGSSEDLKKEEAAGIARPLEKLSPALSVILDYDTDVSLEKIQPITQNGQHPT
# SF-1 act: activates the human nuclear receptor SF-1. Q13285. CHO-K1 Gal4-SF-1 LBD luciferase reporter; % increase over DMSO SF-1-specific signal. 65,000 compounds, 1.9% hits. activation, % at 10 µM;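 active means activation above the mean activation of all tested compounds plus 3 SD, cut at about 50% in these data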
#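 Material: CHO-K1 cells with Gal4–hSF-1 LBD chimera plus Gal4-driven luciferase / Input: 4,000 CHO-K1 cells per well / Incubation: compound exposure 20 h at 37 °C / Signal: luminescence read 15 min after SteadyLite luciferase reagent, after room-temperature equilibration / Read-out: percent activation versus DMSO / Benchmarks: DMSO negative control and −SF1 background wells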
# D1 mod confirm: D1 receptor (human) allosteric modulation, confirmed; 2,200 compounds, 88% hits; luminescence at 10 µM; HEK293 D1 CRE-luciferase, dopamine EC30 potentiation; active compounds read high; shares compounds with D1 allo mod;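 active means luminescence in either of two replicates above the same-plate mean plus 3 SD of the low-dose dopamine control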
# D1 no dopamine: D1 (human) signaling in absence of dopamine; shares compounds with D1 allo mod; HEK293 D1 CRE-luciferase, luminescence, no dopamine; active compounds read high; luminescence at 10 µM; 1,900 compounds, 0.8% hits; in the data active means luminescence above about 3900
# Isoprot counter: counter-screen for D1 modulators: isoproterenol response in HEK293 cells. HEK293 D1 CRE-luciferase, isoproterenol EC30 counter-screen. 2,200 compounds, 63% hits. shares compounds with D1 allo mod. calls only at 10 µM. AID 647;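 active means luminescence in either replicate above plate mean of wells with a partly effective reference agonist dose plus 3 SD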;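 further: isoproterenol raises cAMP through native beta-adrenoceptor Gs so signal bypasses D1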
# Active calls of the source: *; i = inactive; · = no result shown; + = active, no number. A selection: hits, their analogues and other compounds. The true share with any hit is near 7.9%.
SMILES,RORA act,HEK293 NFkB inh,JNK3 inh,D1 allo mod,SF-1 act,D1 mod confirm,D1 no dopamine,Isoprot counter
CC1(C)Cc2c(c(-c3ccccc3)[nH]c(=O)c2C#N)CO1,-16,10,-1,7.2*,-10,17304*,1772,+
O=C(CCn1c(=O)oc2ccccc21)NCCN1CCOCC1,21,-1,0,-0.13,0,·,·,·
COc1ccc(NC(=O)c2sc(SC)nc2N)cc1,62*,-36,-4,15*,61*,19600*,1536,+
O=C(CCCCCN1C(=O)c2ccccc2C1=O)NCc1ccccn1,-10,15,1,0.24,7,·,·,·
CCOc1ccc(N(CC(=O)NCc2cccc(OC)c2)S(=O)(=O)c2c(C)noc2C)cc1,2,4,-1,-0.064,12,·,·,·
Cc1sc2ncnc(SCC(=O)N3CCCC3)c2c1C,-7,2,0,2.3*,-3,7900*,1616,i
CC1CN(S(=O)(=O)c2cccc(C(=O)OCC(=O)Nc3ccc4c(c3)OCO4)c2)CC(C)O1 (stereo not given),16,1,1,·,-6,·,·,·
COc1cccc(-c2nnc(NC(=O)c3ccc(S(=O)(=O)N4CC(C)OC(C)C4)cc3)o2)c1 (stereo not given),-36,29,2,2.8*,-49,5492,1692,i
Cn1c(=O)[nH]c(=O)c2c1nc(Sc1ccccc1)n2CCc1ccccc1,-13,-2,-12,9.2*,0,20140*,1684,+
Cc1nc(N2CCOCC2)c(C#N)c2c1COC(C)(C)C2,7,·,-2,·,0,·,·,·
CC(C)OCCCNC(=O)c1cc2c(s1)CS(=O)(=O)C2,-16,3,·,-0.62,1,·,·,·
CCn1c2ccccc2c2nnc(SCc3ccccc3)nc21,22,2,4,1.5,13,·,·,·
CCOC(=O)C1CCN(CC(=O)Nc2c(C(=O)OC)[nH]c3ccccc23)CC1,15,1,-6,-0.66,-10,·,·,·
C/C(CCc1oc2ccccc2c1-c1ccc(C)o1)=N/O,-3,10,8,7.2*,-12,9460*,1544,i
CC(=O)N1CCc2cc(S(=O)(=O)CCC(=O)N3CCN(C(=O)c4ccco4)CC3)ccc21,-4,-24,5,0.016,18,·,·,·
COc1ccc(N2CCN(Cc3nc4c(c(=O)n(C)c(=O)n4C)n3CCc3ccccc3)CC2)cc1,-10,1,-5,3.5*,19,7060,1804,+
COc1ccc(C(=O)N2CCN(S(=O)(=O)c3ccc(C)cc3C)CC2)cc1OC,-9,16,-3,4.7*,23,10368*,1512,+
CCN(CC)C(=O)c1sc2nc(-c3cccs3)cc(-c3cccs3)c2c1N,-20,·,-3,0.0067,-10,·,·,·
CC1(C)CC(=O)C(C=NCc2ccc3c(c2)OCO3)=C(O)C1,15,16,0,0.11,11,·,·,·
Cc1ccnc(SCCn2c(Br)nc3c2c(=O)n(C)c(=O)n3C)n1,3,26,0,0.38,9,·,·,·
CSC1=NC(NCCCO)c2c(sc3c2CC(C)(C)OC3)N1 (stereo not given),13,8,7,3.9*,-14,11400*,1504,i
Cc1noc(C)c1C(=O)NCc1cccs1,1,2,-5,-0.58,3,·,·,·
Cc1cc(NCCCN2CCOCC2)n2nc(C)c(-c3ccccc3)c2n1,19,14,-2,0.21,24,·,·,·
COC(=O)CN(c1ccc(OC)cc1)S(=O)(=O)c1ccc(OC)c(OC)c1,3,9,6,3*,6,10376*,1508,+
CC(C)CC(=O)NC1(C(F)(F)F)C(=O)Nc2c1c(=O)n(C)c(=O)n2C (stereo not given),-16,17,-2,0.77,1,·,·,·
CC(C)C[C@H]1C(=O)N2CCC[C@H]2[C@]2(O)O[C@](NC(=O)[C@@H]3C=C4c5cccc6[nH]c(Br)c(c56)CC4N(C)C3)(C(C)C)C(=O)N12 (stereo not given in full),2,·,0,24*,18,20940*,18100*,+
